# Source: PubChem (Johns Hopkins Ion Channel Center)
# KCNQ1 inh – human KCNQ1 channel inhibition. P51787. CHO-K1 KCNQ1, FluxOR thallium flux fluorescence; stronger effect = higher value. B-score at 10 µM. 1.3% of 310,000 active;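 active = compounds whose thallium flux B-score, printed positive for inhibition, exceeds three library SD while starting fluorescence stays within three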;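 also: channel opened by potassium depolarization with thallium stimulus after 20 min compound exposure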
# KCNQ1 pot – potentiators or activators of human KCNQ1 potassium channel | B-score at 10 µM | 0.35% of 310,000 active | CHO-K1 KCNQ1, thallium flux FluxOR fluorescence; stronger effect = higher value;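 active = fluorescence ratio B-score, a plate-corrected score, at least three library SD, with initial intensity B-score within 5 SD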
#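 Assay system: CHO-K1 cells stably expressing KCNQ1; Medium: assay buffer with matched DMSO; Also added: K+/Tl+ depolarizing stimulus; Dosing: single dose; Timing: dye 90 min, compound 20 min, room temperature; Measured by: kinetic FluxOR thallium fluorescence, 10-s 1-Hz baseline, 110-s post-stimulus read; Read-out: peak-minus-minimum fluorescence over initial fluorescence, negative-control normalized, B-scored.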
# hERG protect – hERG (human) protection from proarrhythmic block. activation (rescue from dofetilide block), less the hit threshold, % at 10 µM. 0.51% of 310,000 active. AID 1511. Q12809. CHO-hERG, FluxOR thallium flux, dofetilide IC70 present;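 active = activation above the mean of controls blocked by dofetilide plus 5 SD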;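 also: thallium influx through hERG after potassium depolarization seen as dye fluorescence rise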
# KCNK3 block – human KCNK3 channel inhibition, primary screen; O14649; CHO-KCNK3 thallium flux, FluxOR fluorescence; stronger effect = lower value; B-score at 10 µM; 0.84% of 340,000 active; AID 602410;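 active = B-score under library mean minus 4 SD, starting fluorescence ratio at most library mean plus 5 SD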;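 also: more negative B-score means stronger inhibition of thallium flux through KCNK3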
# KCNK9 block – human KCNK9 channel inhibition; Q9NPC2; HEK293 KCNK9, FluxOR thallium flux fluorescence; stronger effect = lower value; B-score at 10 µM; 1.2% of 310,000 active; AID 488922;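 active = ratio B-score over 3 SD below the library mean, with starting fluorescence within 5 SD of its mean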;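 also: negative B-score means less thallium flux so channel inhibition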
# Kir21 inh – inhibitors of mouse Kir2.1 inward-rectifier potassium channel | P35561 | HEK293-Kir2.1, FluxOR thallium flux fluorescence; stronger effect = lower value | B-score at 10 µM | 0.85% of 310,000 active;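 active = fluorescence ratio B-score at or below minus 3 SD of library scores, with starting-brightness B-score within 2 SD, cut at about -4.2 in these data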;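 also: channel flux triggered by added potassium and thallium sulfate stimulus; B-score of peak minus minimum fluorescence over baseline after thallium stimulus; more negative B-score means stronger Kir2.1 block with less thallium influx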
# Target sequence (P35561 whole entry, looked up): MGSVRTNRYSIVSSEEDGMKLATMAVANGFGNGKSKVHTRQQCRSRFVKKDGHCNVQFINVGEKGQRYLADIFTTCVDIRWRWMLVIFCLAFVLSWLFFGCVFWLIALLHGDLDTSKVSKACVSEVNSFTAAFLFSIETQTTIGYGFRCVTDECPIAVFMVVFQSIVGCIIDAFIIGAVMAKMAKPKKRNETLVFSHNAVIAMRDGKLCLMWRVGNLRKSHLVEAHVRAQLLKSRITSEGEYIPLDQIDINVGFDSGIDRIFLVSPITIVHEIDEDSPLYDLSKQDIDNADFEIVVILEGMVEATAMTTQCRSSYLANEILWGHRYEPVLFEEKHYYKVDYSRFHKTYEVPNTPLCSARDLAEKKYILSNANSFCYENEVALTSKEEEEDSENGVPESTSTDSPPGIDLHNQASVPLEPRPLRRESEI
# KCNK3 inh conf – human KCNK3 channel inhibition, confirmation assay; shares compounds with KCNK3 block; CHO-KCNK3 thallium flux, FluxOR fluorescence; 0% buffer, 100% carvedilol maximal block; ratio percent of control, % at 10 µM; 99% of 2,400 active; AID 651638;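 active = ratio percent of control, averaged over triplicates, above buffer control mean plus 5 SD, cut at about 64% in these data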;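 also: ratio is the fluorescence rise from min to max over baseline after thallium stimulus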
# KCNK3 noninduced – KCNK3 inhibitor counter-screen hit in non-induced cells | thallium flux ratio (lower = more inhibition) at 10 µM | shares compounds with KCNK3 block | 40% of 2,400 active | AID 651747 | non-induced KCNK3 parental cells, FluxOR thallium flux; stronger effect = lower value;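 active = thallium flux ratio, averaged over three wells, more than 5 SD below the buffer control mean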;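 also: host cells are CHO cells without KCNK3 induction; ratio is peak minus trough fluorescence over baseline then normalized to buffer controls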
# The depositor's hits bear a star; i = inactive; x = no result shown. Sampled rows, rich in hits. Any-hit rate of the full collection: about 3.7%.
SMILES,KCNQ1 inh,KCNQ1 pot,hERG protect,KCNK3 block,KCNK9 block,Kir21 inh,KCNK3 inh conf,KCNK3 noninduced
CN(C(=O)c1cccc(NC(=O)Cc2ccc([N+](=O)[O-])cc2)c1)C1CC1,x,x,x,i,x,x,x,x
C=CCn1c(SCc2ccc(C#N)cc2)nnc1-c1ccc(C)cc1,i,i,-5,i,i,-2,x,x
CC(=O)Oc1c(I)cc(I)cc1C(=O)Nc1ccc(Cl)cc1,7*,i,-16,-11*,i,0.83,123*,0.13*
CCOC(=O)N1CCN(C(=O)/C(=C/c2cccc3ccccc23)NC(=O)c2ccc(OC)c(OC)c2)CC1,i,i,-12,i,i,2.5,x,x
CCOC(=O)Cc1csc(NC(=O)COc2c(C)cccc2C)n1,i,i,-4,-13*,i,0.61,93*,i
CCOC(=O)c1cc([N+](=O)[O-])sc1N,i,i,-3,i,i,0.04,x,x
O=c1oc2cc(Oc3ccc(C(F)(F)F)cc3[N+](=O)[O-])ccc2c2c1CCC2,i,i,-7,i,i,0.17,x,x
Cn1c(SCc2ccc(Br)cc2)nc2ccccc2c1=O,i,i,-3,-9.5*,i,-0.26,123*,0.13*
Cc1ccc(CNC(=O)C2CCC(=O)N(CCc3ccc(Cl)cc3)C2)cc1 (centres undefined),i,i,-11,i,i,-1.1,x,x
CCCN1CCN(C(=O)Nc2cccc(C(F)(F)F)c2)CC1,i,i,-11,-10*,i,0.18,106*,i
CCOC(=O)c1cnc2c(ccc3ccccc32)c1N,i,i,0,i,i,-0.93,x,x
COc1ccc(OC)c(/C=C/C(=O)N2CCCc3ccccc32)c1,i,i,-10,-11*,i,0.01,113*,i
CCNC(=S)N1CCc2cc(OC)c(OC)cc2C1COc1ccc(F)cc1 (centres undefined),i,i,-10,-8.7*,i,0.58,102*,i
O=C(CCc1ccncc1)NC1CCCc2c1cnn2-c1ccc(F)cc1F (centres undefined),i,i,-10,i,i,1.4,x,x
CCc1ccc(OCC(=O)Nc2ccc(S(=O)(=O)N3CCOCC3)cc2)cc1,i,i,-9,i,i,-0.05,x,x
COCc1c(C(=O)N2CCc3ccccc32)oc2ccccc12,i,i,-4,-11*,i,-0.02,86*,i
Cc1[nH]c2ccccc2c1SCCNC(=O)c1ccc(Br)o1,i,i,-18,-9*,i,-1.5,97*,i
CCc1nnc(NC(=O)c2ccc(F)c(S(=O)(=O)N3CCCCC3)c2)s1,i,i,-6,i,i,0.54,x,x
CN(C)c1ccc(/C=C/C(=O)c2cc(Cl)ccc2O)cc1,i,i,-8,-13*,i,0.21,106*,i
Oc1cnc2ccccc2c1CN1CCOCC1,i,i,-2,-8.9*,i,0.83,82*,i
COc1ccccc1/C=C1\SC(=S)N(N2C(=O)CCCC2=O)C1=O,i,i,-12,-9.4*,i,0.28,105*,i
COC1CCN(Cc2c(C(=O)N3CCN(C4CCCCC4)CC3)nc3ccccn23)CC1,i,i,-13,i,i,-0.29,x,x
COc1ccc(C(=O)Nc2ccccc2N2CCCC2)cc1,i,i,-6,i,i,0.5,x,x
Nc1ccc(S(=O)(=O)c2cc(O)c3ccccc3c2O)cc1,x,x,x,i,x,x,x,x
Cc1ccc(C)c(CSCC(=O)NCc2cccs2)c1,i,i,-3,-11*,i,-2.2,84*,i
SMILES,KCNQ1 inh,KCNQ1 pot,hERG protect,KCNK3 block,KCNK9 block,Kir21 inh,KCNK3 inh conf,KCNK3 noninduced
Cc1ccc(C)c(OCCNc2ncccc2[N+](=O)[O-])c1,i,i,-2,-12*,i,-0.79,102*,i
CN(C)c1ccc(C=C2SC(=S)NC2=O)cc1,x,x,x,i,x,x,x,x
COc1cc(C2Nc3ccccc3C(=O)N2c2ccccc2OC)ccc1O (centres undefined),i,i,-6,i,i,-0.09,x,x
O=S(=O)(c1c(F)cccc1F)N1CCCC2CCCCC21 (centres undefined),x,x,x,i,x,x,x,x
O=C1C(Cl)=C(NCCc2ccccc2)C(=O)c2ccccc21,x,x,x,-14*,x,x,161*,0.065*
Fc1ccc(/C=C2\CCCC3=C2Nc2ncnn2C3c2ccc(F)cc2)cc1 (centres undefined),i,i,-14,-9.6*,i,-0.77,114*,0.14*
O=C(NC1CCN(C(=O)N2c3ccccc3Sc3ccccc32)CC1)c1ccccc1F,i,i,-8,-11*,i,-0.11,89*,i
COC(=O)CN(c1ccc(F)cc1)S(=O)(=O)c1ccccc1,i,i,-5,i,i,-3.6,x,x
COc1ccc(OC)c(N(C(=O)c2ccco2)C(C(=O)NC2CCCC2)c2ccc(N3CCOCC3)cc2)c1 (centres undefined),i,i,-7,i,i,0.83,x,x
Cc1sc(NC(=O)c2ccco2)nc1-c1ccccc1,i,i,-20,i,i,2.3,x,x
O=C(O)C(=O)/C(=C\c1cccc2ccccc12)c1ccc2ccccc2n1,i,i,-2,-9.1*,i,0.01,137*,i
COc1ccccc1C(=O)Nc1ccc(OCC(=O)N2CC(C)CC(C)C2)cc1 (centres undefined),x,x,x,i,x,x,x,x
CC(=O)N1CCN(C(=O)COC(=O)CNC(=O)c2ccc(C)cc2)CC1,x,x,x,i,x,x,x,x
CC(=O)Nc1ccc(S(=O)(=O)Nc2nc3ccccc3nc2Nc2ccc(O)c(C(=O)O)c2)cc1,i,i,-8,i,i,0.18,x,x
CCn1nnc2sc3c(c2c1=O)CCC(C)C3 (centres undefined),i,i,-5,i,i,-0.41,x,x
Cc1cc(NC(=O)CCC(=O)N(c2ccccc2)C(C(=O)NC2CCCC2)c2ccccc2F)no1 (centres undefined),i,i,-8,i,i,0.01,x,x
CN(CC(=O)Nc1cccc(F)c1)CC(=O)Nc1ccccc1Oc1ccccc1,i,i,-13,-9*,i,0.47,105*,i
Cc1nc(N2CCN(C(=O)c3cccs3)CC2)c2c3c(sc2n1)CCCC3,i,i,-11,-10*,i,-0.55,92*,i
